Experimental data collected from several papers.

COc1cc2c(cc1NC(=O)c1ccc(C(C)(C)C#N)cc1)CCCCC2 — CC50 (NHDF; cell growth or viability, ATP luminescence; 24 h): 3.57 µM
CCCCCn1nc(C(=O)Nc2cccc3ccccc23)c2ccccc21 — half-life (metabolic stability; Sprague-Dawley rat, liver microsomes; 1 µM, pH 7.4): 1.61 min
Cc1cc(C)nc(Nc2ncc(C(=O)NCCc3c(C)[nH]c4ccccc34)cn2)c1 — half-life (chemical stability; simulated intestinal fluid; 10 µM, pH 6.8): 197 min
CC[C@@H]1CN2CCc3c([nH]c4cccc(OC)c34)[C@H]2C[C@@H]1/C(=C\OC)C(=O)OC — half-life (mouse Hepatocyte; metabolic stability; hepatocytes): 11.2 min
Nc1c2c(nc3c1C(c1cccc([N+](=O)[O-])c1)c1ccc(OS(=O)(=O)c4ccc(F)cc4)cc1O3)CCCC2 (stereo not drawn) — viability (SH-SY5Y; cell growth or viability, MTT; 25 µM): 48.8%
CN1CCCCC1Cn1cc(C(=O)c2cc([N+](=O)[O-])ccc2I)c2ccccc21 (racemic) — half-life (metabolic stability; rat, liver microsomes): 13.7 min
C[C@]12CC[C@H](n3ccnc3)CC1=CC[C@@H]1[C@@H]2CC[C@]2(C)C(n3cnc4ccccc43)=CC[C@@H]12.Cl — bioavailability (male CD-1 mouse, plasma; oral, 10 mg/kg): > 100%
COc1cc2c(cc1C(=O)Nc1ccc(C(C)(C)C#N)cc1)CCCCC2 — CC50 (NHDF; cell growth or viability, ATP luminescence; 24 h): 94 µM
Nc1c2c(nc3c1C(c1ccc(Cl)c(Cl)c1)c1ccc(OCC(=O)c4ccc(Cl)cc4)cc1O3)CCCC2 (stereo not drawn) — viability (SH-SY5Y; cell growth or viability, MTT; 0.4 µM): 89.5%
O=C(Nc1ccc(Cl)cc1)Nc1cccc(-c2cccc(N3CCCC3)n2)c1 — half-life (metabolic stability; rat, liver microsomes; pH 7.4): 13.4 min
COc1ccc(S(=O)(=O)Oc2ccc3c(c2)Oc2nc4c(c(N)c2C3c2cccc(OC)c2)CCCC4)cc1 (stereo not drawn) — viability (SH-SY5Y; cell growth or viability, MTT; 1.6 µM): 84.3%
CCC[C@@](N)(CO)CCc1ccc(OCCCCCC(C)C)cc1 — IC50 (Cytochrome P450 2C9 (CYP2C9, Homo sapiens, UniProt P11712); enzyme activity, inhibitor): > 50 µM
